Laboratory results reported in ChEMBL document CHEMBL1154823, “Polyacetylenes from Bupleurum longiradiatum” (J Nat Prod, 2009).

Each compound was assayed on HL-60 (assay: Growth inhibition of human HL60 cells after 3 days by MTT assay). Settings: HL-60, 72 h.
Assay type: functional, cell-based
Outline: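 HL-60 human leukemia cells, […], seeded at 4000-5000 cells/well and […] before compound addition. Compounds tested at 0.01, 0.1, 1, 10 and 100 µg/mL for 3 days. MTT (5 mg/mL) added, formazan dissolved in DMSO after 4 h, OD read at 570 nm. Growth inhibition (%) = (OD_control − OD_treated)/OD_control × 100. Doxorubicin served as positive control.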

`CCCCC/C=C\CC#CC#C/C=C\CO` and `CCCCCCC/C=C\CC#CC#C/C=C\CO` are the same in IC50: 11 µM for the first, 11 µM for the second.

First: CCC[C@H](O)CC/C=C/C=C/C#CC#C/C=C\COC(C)=O
Second: CCC[C@H](O)CC/C=C/C=C/C#CC#C/C=C\CO [BUPLEUROTOXIN]
The IC50 of the first is 1.9-fold higher: 9.4 µM for the first, 4.9 µM for the second.

`OC/C=C\C#CC#CC/C=C\CCCCCCCCO` and `OC/C=C/C=C/C#CC/C=C\CCCCCCCCO` cannot be ordered by IC50: greater than 10 µM for the first, greater than 10 µM for the second.

`CCCCCC/C=C/C=C/C#CC#C/C=C\CO` and `CCCC/C=C/C=C/C#CC#C/C=C\CO` are the same in IC50: 11 µM for the first, 11 µM for the second.

`CCC[C@H](CC/C=C/C=C/C#CC#C/C=C\CO)OC(C)=O` [ACETYLBUPLEUROTOXIN] and `CCCC(=O)CC/C=C/C=C/C#CC#C/C=C\CO` [BUPLEURONOL] are the same in IC50: 11 µM for the first, 11 µM for the second.

`CCCCCC/C=C/C=C/C#C/C=C/C=C/COC(C)=O` and `CCCCCCC/C=C\CC#C/C=C/C=C/COC(C)=O` are the same in IC50: 11 µM for the first, 11 µM for the second.

`CC(=O)OC/C=C/C=C/C#CC/C=C\CCCCCCCCOC(C)=O` gave an IC50 greater than 10 µM.
